How the values were obtained:
[1] = folding enthalpy; higher = less favourable; fluorescence melt of hairpins on a sequencing array, two-state fit; conditions: sodium 0.088 M
Summary of the method: (§1)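 In 50 mM Na-HEPES pH 8.0 containing 25 mM NaCl, hairpins from the library on a sequenced MiSeq flow cell were imaged for Cy3 fluorescence at 2.5 °C steps up to 60 °C, with Cy3 and quencher oligos annealed. After normalisation to pre-quench Cy3 and to control constructs, two-state fits with bootstrapping gave melting temperature and folding enthalpy. Four replicates were combined by inverse-variance weighting, and fitted temperatures were shifted up by 9.35 °C to match UV melts.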

[2] = melting temperature; fluorescence melt of hairpins on a sequencing array, two-state fit, raised by 9.35 °C to match UV melts; conditions: sodium 0.088 M
Summary of the method: as §1

GCACGCGGAAACGCGCAC (..((((....))))..)
folding enthalpy [1]: -7.82 kcal/mol | Tm [2]: 31.1 °C

GCACGCGGAAACGCGCGC ((.((((....)))).))
folding enthalpy [1]: -23.5 kcal/mol | Tm [2]: 68.5 °C

GCACGGCCGAAAGGCTGC (((..(((....))))))
folding enthalpy [1]: -10 kcal/mol | Tm [2]: 45.1 °C

GCACGGCGAAAGCAGCGC ((.(.((....)).).))
folding enthalpy [1]: -21.1 kcal/mol | Tm [2]: 57.2 °C

GCACGGCGAAAGCATTGC (((..((....))..)))
folding enthalpy [1]: -16.6 kcal/mol | Tm [2]: 39.9 °C

GCACGGCGAAAGCCACGC ((..(((....)))..))
folding enthalpy [1]: -19.1 kcal/mol | Tm [2]: 54.9 °C

GCACGGCGAAAGCCAGGC ((..(((....)))..))
folding enthalpy [1]: -14.9 kcal/mol | Tm [2]: 55 °C

GCACGGCGAAAGCCCGGC ((..(((....)))..))
folding enthalpy [1]: -15.4 kcal/mol | Tm [2]: 50.1 °C

GCACGGCGAAAGCCTGGC ((..(((....)))..))
folding enthalpy [1]: -15.2 kcal/mol | Tm [2]: 51.7 °C

GCACGGCGAAAGCGATGC (((..((....))..)))
folding enthalpy [1]: -18.2 kcal/mol | Tm [2]: 47.2 °C

GCACGGGCGAAAGCCTGC (((..(((....))))))
folding enthalpy [1]: -12.7 kcal/mol | Tm [2]: 45.2 °C

GCACGGGGAAACCCATGC (((.(((....))).)))
folding enthalpy [1]: -29.5 kcal/mol | Tm [2]: 47 °C

GCACGGGGAAACCCGCGC ((.((((....)))).))
folding enthalpy [1]: -36.1 kcal/mol | Tm [2]: 58.4 °C

GCACGGGGAAACCCGTAC (.(((((....))))).)
folding enthalpy [1]: -13.2 kcal/mol | Tm [2]: 41.7 °C

GCACGTCGAAAGACTGC (((.(((....))))))
folding enthalpy [1]: -27.5 kcal/mol | Tm [2]: 56.5 °C

GCACGTGGAAACACACGC ((..(((....)))..))
folding enthalpy [1]: -21.3 kcal/mol | Tm [2]: 37.8 °C

GCACGTGGAAACACATGC (((.(((....))).)))
folding enthalpy [1]: -31.9 kcal/mol | Tm [2]: 45.1 °C

GCACGTGGAAACACGTAC (.(((((....))))).)
folding enthalpy [1]: -14.2 kcal/mol | Tm [2]: 44.1 °C

GCACTACGAAAGTACTGC (((.(((....))).)))
folding enthalpy [1]: -26.9 kcal/mol | Tm [2]: 37.6 °C

GCACTCACGAAAGTGTGC (((..(((....))))))
folding enthalpy [1]: -23 kcal/mol | Tm [2]: 48.7 °C

GCACTCGAAAGAGACTGC ((((((....)))..)))
folding enthalpy [1]: -17 kcal/mol | Tm [2]: 34.6 °C

GCACTCGAAAGAGCCTGC ((((((....)))..)))
folding enthalpy [1]: -12.9 kcal/mol | Tm [2]: 27.8 °C

GCACTCGAAAGAGGTGC ((((((....))).)))
folding enthalpy [1]: -29.1 kcal/mol | Tm [2]: 54.4 °C

GCACTCGAAAGAGTCTGC ((((((....)))..)))
folding enthalpy [1]: -19.2 kcal/mol | Tm [2]: 40.1 °C

GCACTCGAAAGAGTGTGC ((((((....)))..)))
folding enthalpy [1]: -20.1 kcal/mol | Tm [2]: 63.8 °C

GCACTCGGAAACGGGTGC ((((.((....)).))))
folding enthalpy [1]: -51.6 kcal/mol | Tm [2]: 59.5 °C

GCACTGCGAAAGCAAGGC ((..(((....)))..))
folding enthalpy [1]: -17.8 kcal/mol | Tm [2]: 47.5 °C

GCACTGCGAAAGCATAGC ((..(((....)))..))
folding enthalpy [1]: -15.3 kcal/mol | Tm [2]: 35.6 °C

GCACTGCGAAAGCATGGC ((..(((....)))..))
folding enthalpy [1]: -17.4 kcal/mol | Tm [2]: 44.8 °C

GCACTGCGAAAGCCTTGC (((..((....))..)))
folding enthalpy [1]: -21.9 kcal/mol | Tm [2]: 36.6 °C

GCACTGCGAAAGCTGAGC ((.(.((....)).).))
folding enthalpy [1]: -20.5 kcal/mol | Tm [2]: 49.2 °C

GCACTGCGAAAGCTGCGC ((.(.((....)).).))
folding enthalpy [1]: -22.5 kcal/mol | Tm [2]: 57.1 °C

GCACTGGAAACAGTGC ((((((....))))))
folding enthalpy [1]: -38.3 kcal/mol | Tm [2]: 65.2 °C

GCACTGGCGAAAGCCTGC (((..(((....))))))
folding enthalpy [1]: -12.1 kcal/mol | Tm [2]: 44.3 °C

GCACTTACGAAAGTATGC (((..(((....))))))
folding enthalpy [1]: -18.1 kcal/mol | Tm [2]: 30.3 °C

GCACTTCGAAAGAATGC (((.(((....))))))
folding enthalpy [1]: -31.2 kcal/mol | Tm [2]: 41.5 °C

GCACTTGCGAAAGCATGC (((..(((....))))))
folding enthalpy [1]: -10.8 kcal/mol | Tm [2]: 38.6 °C

GCACTTGGAAACGAGTGC (((((.(....).)))))
folding enthalpy [1]: -54.9 kcal/mol | Tm [2]: 54.1 °C

GCAGAACGAAAGTTTTGC (((.(((....))).)))
folding enthalpy [1]: -40.9 kcal/mol | Tm [2]: 52.1 °C

GCAGAAGGAAACTTTTGC (((.(((....))).)))
folding enthalpy [1]: -31.2 kcal/mol | Tm [2]: 37 °C

GCAGAATCGAAAGATTGC (((..(((....))))))
folding enthalpy [1]: -21.1 kcal/mol | Tm [2]: 34.6 °C

GCAGACACGAAAGTGTGC (((..(((....))))))
folding enthalpy [1]: -15.3 kcal/mol | Tm [2]: 46.8 °C

GCAGACGAAAGTCACTGC ((((((....)))..)))
folding enthalpy [1]: -18.6 kcal/mol | Tm [2]: 39.5 °C

GCAGACGAAAGTCCTTGC ((((((....)))..)))
folding enthalpy [1]: -12.3 kcal/mol | Tm [2]: 32.5 °C

GCAGACGAAAGTCTTTGC ((((((....)))..)))
folding enthalpy [1]: -14.4 kcal/mol | Tm [2]: 37.1 °C

GCAGACGGAAACACCTGC ((((..(....)..))))
folding enthalpy [1]: -18.1 kcal/mol | Tm [2]: 28.6 °C

GCAGAGAAATCTGC (((((....)))))
folding enthalpy [1]: -23.1 kcal/mol | Tm [2]: 50.6 °C

GCAGAGCGAAAGCACCGC ((.(.((....)).).))
folding enthalpy [1]: -14.2 kcal/mol | Tm [2]: 45.4 °C

GCAGAGCGAAAGCACGGC ((.(.((....)).).))
folding enthalpy [1]: -20.9 kcal/mol | Tm [2]: 55.1 °C

GCAGAGCGAAAGCATTGC (((..((....))..)))
folding enthalpy [1]: -17.3 kcal/mol | Tm [2]: 49.9 °C

GCAGAGCGAAAGCCGTGC (((..((....))..)))
folding enthalpy [1]: -16.4 kcal/mol | Tm [2]: 42.1 °C

GCAGAGCGAAAGCGTTGC (((..((....))..)))
folding enthalpy [1]: -19.4 kcal/mol | Tm [2]: 62 °C

GCAGAGCGAAAGCTAGGC ((..(((....)))..))
folding enthalpy [1]: -16.4 kcal/mol | Tm [2]: 50.7 °C

GCAGAGTCGAAAGACTGC (((..(((....))))))
folding enthalpy [1]: -16.7 kcal/mol | Tm [2]: 48.7 °C

GCAGATACGAAAGTATGC (((..(((....))))))
folding enthalpy [1]: -22.3 kcal/mol | Tm [2]: 36.5 °C

GCAGATCGAAAGATATGC (((.(((....))).)))
folding enthalpy [1]: -36.7 kcal/mol | Tm [2]: 54.7 °C

GCAGATGAAAATCTGC ((((((....))))))
folding enthalpy [1]: -39 kcal/mol | Tm [2]: 59.9 °C

GCAGATGGAAACATCTAC (.(((((....))))).)
folding enthalpy [1]: -19.1 kcal/mol | Tm [2]: 34.7 °C

GCAGATGGAAACATCTGC (((((((....)))))))
folding enthalpy [1]: -37.5 kcal/mol | Tm [2]: 67.1 °C

GCAGATGGAAACGTCTGC (((((.(....).)))))
folding enthalpy [1]: -45.2 kcal/mol | Tm [2]: 53.2 °C

GCAGCAACGAAAGTTTGC (((..(((....))))))
folding enthalpy [1]: -17.1 kcal/mol | Tm [2]: 35.8 °C

GCAGCACGAAAGTGATGC (((.(((....))).)))
folding enthalpy [1]: -36.2 kcal/mol | Tm [2]: 69 °C

GCAGCAGGAAACTGCCGC ((.((((....)))).))
folding enthalpy [1]: -27.8 kcal/mol | Tm [2]: 50.5 °C

GCAGCAGGAAACTGCTAC (.(((((....))))).)
folding enthalpy [1]: -13.4 kcal/mol | Tm [2]: 44.7 °C

GCAGCAGGAAACTGTTGC (((.(((....))).)))
folding enthalpy [1]: -52.3 kcal/mol | Tm [2]: 52.1 °C

GCAGCCGAAAGGCCTGC ((((((....))).)))
folding enthalpy [1]: -25.5 kcal/mol | Tm [2]: 61.3 °C

GCAGCCGAAAGGCCTTGC ((((((....)))..)))
folding enthalpy [1]: -10.6 kcal/mol | Tm [2]: 35.7 °C

GCAGCCGAAAGGCTTGC ((((((....))).)))
folding enthalpy [1]: -15.3 kcal/mol | Tm [2]: 62 °C

GCAGCCGAAAGGCTTTGC ((((((....)))..)))
folding enthalpy [1]: -10.2 kcal/mol | Tm [2]: 42.2 °C

GCAGCCGGAAACGACCGC ((.(.((....)).).))
folding enthalpy [1]: -20.9 kcal/mol | Tm [2]: 31.2 °C

GCAGCCGGAAACGGCCGC ((.((((....)))).))
folding enthalpy [1]: -17.2 kcal/mol | Tm [2]: 58.9 °C

GCAGCGCCGAAAGGCTGC (((..(((....))))))
folding enthalpy [1]: -14.7 kcal/mol | Tm [2]: 53.9 °C

GCAGCGCGAAAGCGTAGC ((..(((....)))..))
folding enthalpy [1]: -15.9 kcal/mol | Tm [2]: 56.4 °C

GCAGCGCGAAAGCTATGC (((..((....))..)))
folding enthalpy [1]: -16.8 kcal/mol | Tm [2]: 45.2 °C

GCAGCGGGAAACCACCGC ((.(.((....)).).))
folding enthalpy [1]: -14.2 kcal/mol | Tm [2]: 39.8 °C

GCAGCTCGAAAGAGGTGC (((.(((....))).)))
folding enthalpy [1]: -29.4 kcal/mol | Tm [2]: 67.5 °C

GCAGCTGGAAACAGTTGC (((.(((....))).)))
folding enthalpy [1]: -51.6 kcal/mol | Tm [2]: 53.1 °C

GCAGGACGAAAGTCATGC (((.(((....))).)))
folding enthalpy [1]: -37.9 kcal/mol | Tm [2]: 66.3 °C

GCAGGAGGAAACCCCTGC (((((.(....).)))))
folding enthalpy [1]: -41.4 kcal/mol | Tm [2]: 50.9 °C

GCAGGAGGAAACTCCCAC (..((((....))))..)
folding enthalpy [1]: -16.8 kcal/mol | Tm [2]: 25.8 °C

GCAGGCCCGAAAGGGTGC (((..(((....))))))
folding enthalpy [1]: -13.1 kcal/mol | Tm [2]: 41.9 °C

GCAGGCGAAAGCCAGTGC ((((((....)))..)))
folding enthalpy [1]: -18.9 kcal/mol | Tm [2]: 49.5 °C

GCAGGCGAAAGCCATTGC ((((((....)))..)))
folding enthalpy [1]: -13.2 kcal/mol | Tm [2]: 42.7 °C

GCAGGCGAAAGCCCTTGC ((((((....)))..)))
folding enthalpy [1]: -11.9 kcal/mol | Tm [2]: 38.9 °C

GCAGGCGCGAAAGCGTGC (((..(((....))))))
folding enthalpy [1]: -13.3 kcal/mol | Tm [2]: 49.4 °C

GCAGGCGGAAACACCCGC ((.((.(....).)).))
folding enthalpy [1]: -12.6 kcal/mol | Tm [2]: 36.1 °C

GCAGGCGGAAACGTCTGC ((((.((....)).))))
folding enthalpy [1]: -35.3 kcal/mol | Tm [2]: 63.1 °C

GCAGGGCGAAAGCAATGC (((..((....))..)))
folding enthalpy [1]: -24.1 kcal/mol | Tm [2]: 59.9 °C

GCAGGGCGAAAGCCACGC ((..(((....)))..))
folding enthalpy [1]: -15.2 kcal/mol | Tm [2]: 52.2 °C

GCAGGGCGAAAGCCGAGC ((..(((....)))..))
folding enthalpy [1]: -14.9 kcal/mol | Tm [2]: 50.1 °C

GCAGGGCGAAAGCCTAGC ((..(((....)))..))
folding enthalpy [1]: -18.9 kcal/mol | Tm [2]: 55.2 °C
